According to ChEMBL document CHEMBL1139658, “Synthesis and screening of bicyclic carbohydrate-based compounds: a novel type of antivirals” (Bioorg Med Chem Lett, 2006):
In brackets after ≈: the same amount, converted by molar mass.

How the values were obtained:
Cytomegalovirus [1] = assay: Antiviral activity against Cytomegalovirus Davies in human embryonic lung cells; format: functional, organism-based; conditions: Human betaherpesvirus 5, Davies
How it was run: (§1)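 HEL cell monolayers infected at 20 PFU per well, adsorbed 2 h at 37 °C. Medium with serial compound dilutions then added. Giemsa stain on day 7 and plaques counted under the microscope. IC50 is the concentration giving 50% inhibition of virus-induced plaque formation. Minimum cytotoxic concentration scored on day 7 as the lowest concentration causing visible change to the confluent cells.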

Cytomegalovirus [2] = assay: Antiviral activity against Cytomegalovirus AD-169 in human embryonic lung cells; format: functional, organism-based; conditions: Human betaherpesvirus 5, AD-169, lung; how it was run: as §1
HEL = assay: Cytotoxicity against human embryonic lung cells; format: functional
How it was run: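 Two HEL cell toxicity read-outs. Cell growth (CC50): growing HEL cells in 96-well plates were given serial compound concentrations for 3 days, then trypsinized and counted with a Coulter counter; CC50 is the concentration cutting cell growth by 50%. Morphology (MCC): on confluent monolayers during the antiviral assay, this is the lowest concentration with microscopically visible toxicity at day 7.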

| Structure (SMILES) | IC50 (Cytomegalovirus [1]) | IC50 (Cytomegalovirus [2]) | MCC (HEL) | CC50 (HEL) |
| --- | --- | --- | --- | --- |
| C#CCO[C@@H]1[C@@H](OCC#C)[C@H](Cc2ccccc2)O[C@@H]2CO[C@@H](c3ccccc3)O[C@@H]12 | 0.5 µg/mL (≈ 1.19 µM) | 0.5 µg/mL (≈ 1.19 µM) | 40 µg/mL | – |
| CC(C)CO[C@@H]1[C@@H](OCC(C)C)[C@@H](c2ccccc2)O[C@@H]2CO[C@@H](c3ccccc3)O[C@@H]12 | 3.2 µg/mL (≈ 7.26 µM) | 2.6 µg/mL (≈ 5.9 µM) | 40 µg/mL | – |
| CO[C@@H]1[C@@H](OC)[C@H](c2ccccc2)O[C@@H]2CO[C@@H](c3ccc(-c4ccccc4)cc3)O[C@@H]12 | 0.6 µg/mL (≈ 1.39 µM) | 0.8 µg/mL (≈ 1.85 µM) | ≥ 16 µg/mL | > 50 µg/mL |
| CCO[C@@H]1[C@@H](OCC)[C@H](Cc2ccccc2)O[C@@H]2CO[C@@H](c3ccccc3)O[C@@H]12 | 3 µg/mL (≈ 7.53 µM) | 2.6 µg/mL (≈ 6.52 µM) | > 120 µg/mL | > 50 µg/mL |
| CO[C@@H]1[C@@H](OC)[C@H](c2ccccc2)O[C@@H]2CO[C@@H](c3ccc(C(F)(F)F)cc3)O[C@@H]12 | 3.1 µg/mL (≈ 7.3 µM) | 1.5 µg/mL (≈ 3.53 µM) | ≥ 16 µg/mL | > 50 µg/mL |
| O[C@@H]1[C@@H](O)[C@H](c2ccccc2)O[C@@H]2CO[C@@H](c3ccc(C(F)(F)F)cc3)O[C@@H]12 | 1.6 µg/mL (≈ 4.04 µM) | 1.6 µg/mL (≈ 4.04 µM) | 400 µg/mL | 35 µg/mL (≈ 88.3 µM) |
| CO[C@@H]1[C@@H](OC)[C@H](c2ccccc2)O[C@@H]2CO[C@@H](c3ccc(Cl)cc3)O[C@@H]12 | 4 µg/mL (≈ 10.2 µM) | 5 µg/mL (≈ 12.8 µM) | ≥ 100 µg/mL | > 50 µg/mL |
| O[C@@H]1[C@@H](O)[C@H](c2ccccc2)O[C@@H]2CO[C@@H](c3ccc(Cl)cc3)O[C@@H]12 | 10 µg/mL (≈ 27.6 µM) | 14 µg/mL (≈ 38.6 µM) | ≥ 100 µg/mL | > 50 µg/mL |
| O[C@@H]1[C@@H](O)[C@H](c2ccccc2)O[C@@H]2CO[C@@H](c3ccc4ccccc4c3)O[C@@H]12 | 1.8 µg/mL (≈ 4.76 µM) | 1.3 µg/mL (≈ 3.44 µM) | ≥ 400 µg/mL | 21 µg/mL (≈ 55.5 µM) |
| CCCCCO[C@@H]1[C@@H](OCCCCC)[C@H](c2ccccc2)O[C@@H]2CO[C@@H](c3ccccc3)O[C@@H]12 | 2.4 µg/mL (≈ 5.12 µM) | > 3.2 µg/mL | 16 µg/mL | 182 µg/mL (≈ 388 µM) |
| CO[C@@H]1[C@@H](OC)[C@H](c2ccccc2)O[C@@H]2CO[C@@H](c3ccc4ccccc4c3)O[C@@H]12 | 0.8 µg/mL (≈ 1.97 µM) | 0.47 µg/mL (≈ 1.16 µM) | ≥ 16 µg/mL | > 50 µg/mL |
| C=CCO[C@@H]1[C@@H](OCC=C)[C@H](Cc2ccccc2)O[C@@H]2CO[C@@H](c3ccccc3)O[C@@H]12 | 1 µg/mL (≈ 2.37 µM) | 1.2 µg/mL (≈ 2.84 µM) | 20 µg/mL | > 50 µg/mL |
| CO[C@@H]1[C@@H](OC)[C@H](Cc2ccccc2)O[C@@H]2CO[C@@H](c3ccccc3)O[C@@H]12 | 5 µg/mL (≈ 13.5 µM) | 20 µg/mL (≈ 54 µM) | 20 µg/mL | > 50 µg/mL |
| CO[C@H]1[C@@H]2O[C@H](c3ccccc3)OC[C@H]2O[C@@H](c2ccccc2)[C@H]1OC | > 50 µg/mL | > 50 µg/mL | 400 µg/mL | – |
| CO[C@@H]1[C@@H](OC)[C@H](c2ccccc2)O[C@@H]2CO[C@@H](c3cccc(Cl)c3)O[C@@H]12 | 3.2 µg/mL (≈ 8.19 µM) | 5 µg/mL (≈ 12.8 µM) | ≥ 40 µg/mL | – |
| C=CC[C@@H]1O[C@@H]2CO[C@@H](c3ccccc3)O[C@H]2[C@H](OC)[C@H]1OC | > 50 µg/mL | > 50 µg/mL | – | – |
| CO[C@H]1[C@H]2O[C@H](c3ccccc3)OC[C@H]2O[C@@H](c2ccccc2)[C@@H]1OC | > 50 µg/mL | > 50 µg/mL | > 400 µg/mL | – |
| CO[C@@H]1[C@@H](OC)[C@H](c2ccccc2)O[C@@H]2CO[C@@H](C3CCCCC3)O[C@@H]12 | 3.5 µg/mL (≈ 9.66 µM) | 3.2 µg/mL (≈ 8.83 µM) | 20 µg/mL | 28 µg/mL (≈ 77.2 µM) |
| O=[N+]([O-])c1ccc([C@@H]2OC[C@H]3O[C@@H](c4ccccc4)[C@H](O)[C@@H](O)[C@@H]3O2)cc1 | 9.3 µg/mL (≈ 24.9 µM) | 10 µg/mL (≈ 26.8 µM) | 50 µg/mL | > 50 µg/mL |
| C#CCO[C@@H]1[C@@H](OCC#C)[C@H](c2ccccc2)O[C@@H]2CO[C@@H](c3ccccc3)O[C@@H]12 | 3 µg/mL (≈ 7.42 µM) | 5 µg/mL (≈ 12.4 µM) | 40 µg/mL | – |
| CO[C@@H]1[C@@H](OC)[C@H](c2ccccc2)O[C@@H]2CO[C@@H](c3ccccc3)O[C@@H]12 | 2.4 µg/mL (≈ 6.73 µM) | 2 µg/mL (≈ 5.61 µM) | – | – |
